Laboratory results from ChEMBL document CHEMBL1127837, “6,9-Bis[(aminoalkyl)amino]benzo[g]isoquinoline-5,10-diones. A novel class of chromophore-modified antitumor anthracene-9,10-diones: synthesis and antitumor evaluations” (J Med Chem, 1994).
≈ marks a conversion by molar mass, not a printed value.

Test system: LoVo
Experiment: Tested in vitro for cytotoxic activity against Human colon Adenocarcinoma sensitive cell line (LoVo)
Format: functional, cell-based
Details: not given
How it was run: (§1)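 LoVo and doxorubicin-resistant LoVo/Dx colon cells grown in Ham's F12 with 10% fetal calf serum, glutamine, vitamins and Hepes at 37 °C. 2.5 × 10^5 cells/mL plated and preincubated 24 h, then exposed to drug for 144 h. MTT read-out at 570 nm. IC50 (µg/mL) derived; resistance index = IC50 resistant / IC50 sensitive line.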

In order of falling IC50:
1. O=C1c2ccncc2C(=O)c2c(NCCOCCO)ccc(NCCOCCO)c21  8.7 µg/mL (≈ 20.9 µM)
2. NCCNc1ccc(NCCN)c2c1C(=O)c1cc[n+]([O-])cc1C2=O  7.3 µg/mL (≈ 21.4 µM)
3. CN(C)CCNc1ccc(NCCN(C)C)c2c1C(=O)c1cc[n+]([O-])cc1C2=O  0.44 µg/mL (≈ 1.11 µM)
4. NCCNc1ccc(NCCN)c2c1C(=O)c1ccncc1C2=O [PIXANTRONE]  0.24 µg/mL (≈ 0.738 µM)
5. CNCCNc1ccc(NCCNC)c2c1C(=O)c1ccncc1C2=O.Cl  0.08 µg/mL
6. COc1cccc2c1C(=O)c1c(O)c3c(c(O)c1C2=O)C[C@@](O)(C(=O)CO)C[C@@H]3O[C@H]1C[C@H](N)[C@H](O)[C@H](C)O1 [DOXORUBICIN]  0.03 µg/mL (≈ 0.0552 µM)

Test system: not listed separately
Experiment: The compound was tested for antitumor activity against P388 murine leukemia by measuring maximum tolerated dose
Format: ADME, organism-based
Details: mouse, in vivo; read-out: LD10
How it was run: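 CD2F1 mice were given 10^6 P388 cells iv, followed by iv treatment on days 1, 4 and 7 after transplantation. Mice were observed daily for toxicity and survival for 60 days. The value is the maximum tolerated dose, taken as LD10, or else the maximum dose administered.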

In order of falling MTD:
1. NCCNc1ccc(NCCN)c2c1C(=O)c1cc[n+]([O-])cc1C2=O  60 mg/kg/day
2. CN(C)CCNc1ccc(NCCN(C)C)c2c1C(=O)c1cc[n+]([O-])cc1C2=O  40 mg/kg/day
3. CNCCNc1ccc(NCCNC)c2c1C(=O)c1ccncc1C2=O.Cl  8 mg/kg/day
4. COc1cccc2c1C(=O)c1c(O)c3c(c(O)c1C2=O)C[C@@](O)(C(=O)CO)C[C@@H]3O[C@H]1C[C@H](N)[C@H](O)[C@H](C)O1 [DOXORUBICIN]  7.5 mg/kg/day

Test system: Mus musculus
Experiment: The compound was tested for antitumor activity against P388 murine leukemia at 6 (mg/kg/day) dose
Format: functional
Details: not given
How it was run: (§2)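 P388 cells kept by serial ip passage (10^5 cells) in DBA2 male mice. CD2F1 mice inoculated iv with 10^6 cells on day 0. Drug given iv on days 1, 4 and 7. Daily observation for toxicity and survival over 60 days. Median survival time per group, expressed as %T/C = MST treated/MST control × 100.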

With `COc1cccc2c1C(=O)c1c(O)c3c(c(O)c1C2=O)C[C@@](O)(C(=O)CO)C[C@@H]3O[C@H]1C[C@H](N)[C@H](O)[C@H](C)O1` [DOXORUBICIN] the T/C was 175%.

Test system: Mus musculus
Experiment: The compound was tested for antitumor activity against P388 murine leukemia at 9 (mg/kg/day) dose
Format: functional
Details: not given
How it was run: as §2

`COc1cccc2c1C(=O)c1c(O)c3c(c(O)c1C2=O)C[C@@](O)(C(=O)CO)C[C@@H]3O[C@H]1C[C@H](N)[C@H](O)[C@H](C)O1` [DOXORUBICIN] showed a T/C of 222%.

Test system: Mus musculus
Experiment: The compound was tested for antitumor activity against P388 murine leukemia at 7.5 (mg/kg/day) dose; 0/16 -no. of toxic deaths/no. of mice
Format: ADME, organism-based
Details: in vivo

For `COc1cccc2c1C(=O)c1c(O)c3c(c(O)c1C2=O)C[C@@](O)(C(=O)CO)C[C@@H]3O[C@H]1C[C@H](N)[C@H](O)[C@H](C)O1` [DOXORUBICIN], the Toxic deaths was 0.

Test system: Mus musculus
Experiment: The compound was tested for antitumor activity against P388 murine leukemia at 9 (mg/kg/day) dose; 3/8 -no. of toxic deaths/no. of mice
Format: ADME, organism-based
Details: in vivo

Compound `COc1cccc2c1C(=O)c1c(O)c3c(c(O)c1C2=O)C[C@@](O)(C(=O)CO)C[C@@H]3O[C@H]1C[C@H](N)[C@H](O)[C@H](C)O1` [DOXORUBICIN] has a Toxic deaths of 3.

Test system: P388
Experiment: Tested for antitumor activity against P388 murine leukemia
Format: functional, Mus musculus
Details: not given
How it was run: as §2

In order of falling T/C:
1. NCCNc1ccc(NCCN)c2c1C(=O)c1cc[n+]([O-])cc1C2=O  200%
2. CNCCNc1ccc(NCCNC)c2c1C(=O)c1ccncc1C2=O.Cl  189%
3. COc1cccc2c1C(=O)c1c(O)c3c(c(O)c1C2=O)C[C@@](O)(C(=O)CO)C[C@@H]3O[C@H]1C[C@H](N)[C@H](O)[C@H](C)O1 [DOXORUBICIN]  181%
4. CN(C)CCNc1ccc(NCCN(C)C)c2c1C(=O)c1cc[n+]([O-])cc1C2=O  122%

Test system: Mus musculus
Experiment: The compound was tested for antitumor activity against P388 murine leukemia at 6 (mg/kg/day) dose; 0/15 -no. of toxic deaths/no. of mice
Format: ADME, organism-based
Details: in vivo

`COc1cccc2c1C(=O)c1c(O)c3c(c(O)c1C2=O)C[C@@](O)(C(=O)CO)C[C@@H]3O[C@H]1C[C@H](N)[C@H](O)[C@H](C)O1` [DOXORUBICIN] showed a Toxic deaths of 0.

Test system: not listed separately
Experiment: Resistance index is the ratio of IC50 of resistant cell line/IC50 of sensitive cell line
Format: functional
Details: not given
How it was run: as §1

In order of rising Ratio:
1. CN(C)CCNc1ccc(NCCN(C)C)c2c1C(=O)c1cc[n+]([O-])cc1C2=O  6
2. NCCNc1ccc(NCCN)c2c1C(=O)c1cc[n+]([O-])cc1C2=O  10
3. NCCNc1ccc(NCCN)c2c1C(=O)c1ccncc1C2=O [PIXANTRONE]  30
4. O=C1c2ccncc2C(=O)c2c(NCCOCCO)ccc(NCCOCCO)c21  31
5. CNCCNc1ccc(NCCNC)c2c1C(=O)c1ccncc1C2=O.Cl  36
6. COc1cccc2c1C(=O)c1c(O)c3c(c(O)c1C2=O)C[C@@](O)(C(=O)CO)C[C@@H]3O[C@H]1C[C@H](N)[C@H](O)[C@H](C)O1 [DOXORUBICIN]  133

Test system: LoVo/DX (Homo sapiens)
Experiment: Tested in vitro for cytotoxic activity against Doxorubicin resistant Human colon Adenocarcinoma cell line
Details: not given

In order of rising IC50:
1. CN(C)CCNc1ccc(NCCN(C)C)c2c1C(=O)c1cc[n+]([O-])cc1C2=O  2.6 µg/mL (≈ 6.54 µM)
2. CNCCNc1ccc(NCCNC)c2c1C(=O)c1ccncc1C2=O.Cl  2.9 µg/mL
3. COc1cccc2c1C(=O)c1c(O)c3c(c(O)c1C2=O)C[C@@](O)(C(=O)CO)C[C@@H]3O[C@H]1C[C@H](N)[C@H](O)[C@H](C)O1 [DOXORUBICIN]  4 µg/mL (≈ 7.36 µM)
4. NCCNc1ccc(NCCN)c2c1C(=O)c1ccncc1C2=O [PIXANTRONE]  7.2 µg/mL (≈ 22.1 µM)
5. NCCNc1ccc(NCCN)c2c1C(=O)c1cc[n+]([O-])cc1C2=O  62.6 µg/mL (≈ 183 µM)
6. O=C1c2ccncc2C(=O)c2c(NCCOCCO)ccc(NCCOCCO)c21  267 µg/mL (≈ 642 µM)
